Here are results for 15 molecules from ChEMBL document CHEMBL2396544, “1,4-Diaryl-substituted triazoles as cyclooxygenase-2 inhibitors: Synthesis, biological evaluation and molecular modeling studies” (Bioorg Med Chem, 2013).

Experiment [1] deals with T1, Prostaglandin G/H synthase 2 (Homo sapiens, UniProt P35354).
T1 sequence (P35354 whole entry): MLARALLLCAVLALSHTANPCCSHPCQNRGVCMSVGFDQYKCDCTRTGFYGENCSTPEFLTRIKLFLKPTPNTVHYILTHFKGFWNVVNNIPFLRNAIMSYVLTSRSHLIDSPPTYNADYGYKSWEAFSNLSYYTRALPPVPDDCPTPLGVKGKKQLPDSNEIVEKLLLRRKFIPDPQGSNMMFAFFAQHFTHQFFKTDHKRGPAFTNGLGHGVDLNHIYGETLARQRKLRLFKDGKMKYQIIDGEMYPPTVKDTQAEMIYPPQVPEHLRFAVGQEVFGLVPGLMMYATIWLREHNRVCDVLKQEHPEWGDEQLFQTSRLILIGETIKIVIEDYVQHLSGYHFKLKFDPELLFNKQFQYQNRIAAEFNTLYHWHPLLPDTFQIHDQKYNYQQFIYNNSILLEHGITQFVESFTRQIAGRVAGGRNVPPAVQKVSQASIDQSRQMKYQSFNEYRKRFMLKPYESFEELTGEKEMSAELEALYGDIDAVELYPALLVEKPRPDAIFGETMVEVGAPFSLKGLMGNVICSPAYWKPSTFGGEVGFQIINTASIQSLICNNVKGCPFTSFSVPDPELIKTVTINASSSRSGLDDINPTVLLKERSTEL
In words: Inhibition of human recombinant COX2 by fluorescence assay.

Experiment [2] deals with T2, Prostaglandin G/H synthase 1 (Ovis aries, UniProt P05979).
T2 sequence (P05979 whole entry): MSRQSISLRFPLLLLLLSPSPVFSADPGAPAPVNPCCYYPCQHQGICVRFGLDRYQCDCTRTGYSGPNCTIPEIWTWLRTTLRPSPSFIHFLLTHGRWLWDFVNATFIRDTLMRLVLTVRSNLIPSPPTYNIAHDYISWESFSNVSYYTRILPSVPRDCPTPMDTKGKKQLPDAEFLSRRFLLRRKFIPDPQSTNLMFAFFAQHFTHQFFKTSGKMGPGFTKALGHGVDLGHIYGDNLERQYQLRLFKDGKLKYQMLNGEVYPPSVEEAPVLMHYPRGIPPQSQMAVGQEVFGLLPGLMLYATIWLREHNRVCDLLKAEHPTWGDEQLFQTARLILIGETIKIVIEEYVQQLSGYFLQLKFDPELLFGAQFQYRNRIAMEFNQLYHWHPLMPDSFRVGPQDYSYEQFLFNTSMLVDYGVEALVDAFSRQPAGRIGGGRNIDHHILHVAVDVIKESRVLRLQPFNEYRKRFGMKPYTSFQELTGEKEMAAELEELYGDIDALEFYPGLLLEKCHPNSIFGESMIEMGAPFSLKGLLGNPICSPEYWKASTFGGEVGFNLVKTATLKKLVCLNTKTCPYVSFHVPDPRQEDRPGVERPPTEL
In words: Inhibition of ovine COX1 by fluorescence assay. A digest of the protocol: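 Ovine COX-1 tested in vitro with a fluorescent COX-1/COX-2 inhibitor screening kit. Each value is the mean of three determinations, with deviation from the mean under 10%.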

Experiment [3] is described as follows: Selectivity index, ratio of IC50 for ovine COX1 to IC50 for human recombinant COX2. A digest of the protocol:
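Ovine COX-1 and human recombinant COX-2 tested in parallel with a fluorescent COX inhibitor screening kit. […] The index is the COX-1 IC50 divided by the COX-2 IC50.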

pIC50: −log10 of the molar value. Where only a bound is given, the exact number is not on record here.

`NS(=O)(=O)c1ccc(-n2cc(-c3ccc(Cl)cc3)nn2)cc1`: the figures for the pIC50 in experiment [1] and in experiment [2] were 5.89 and 4.68, respectively. The Ratio IC50 in experiment [3] is 16.1.
As to `Cc1ccc(-c2cn(-c3ccc(S(N)(=O)=O)cc3)nn2)cc1`, the pIC50 was 4.85 in experiment [1] and 4.19 in experiment [2]. In addition, the Ratio IC50 in experiment [3] amounted to 4.6.
As to `NS(=O)(=O)c1ccc(CCn2cc(-c3ccccc3)nn2)cc1`, the pIC50 in experiment [1] was 5.96; in experiment [2] it was < 4.00. In addition, in experiment [3], the Ratio IC50 is > 91.
Taken in the same sequence, the figures for `NS(=O)(=O)c1ccc(Cn2cc(-c3ccc(Cl)cc3)nn2)cc1` were 4.55, < 4.00 and > 3.6.
Turning to `NS(=O)(=O)c1ccc(Cn2cc(-c3ccc(F)cc3)nn2)cc1`, the pIC50 in experiment [1] was 5.82; in experiment [2], 4.70. Further, the Ratio IC50 in experiment [3] stood at 13.3.
Taken in the same sequence, the figures for `NS(=O)(=O)c1ccc(-n2cc(-c3ccc(F)cc3)nn2)cc1` were 4.87, < 4.00 and > 7.4.
On the same counts, the results for `NS(=O)(=O)c1ccc(-n2cc(-c3ccccc3)nn2)cc1` are 5.89, < 4.00 and > 77.
On the same counts, the results for `Cc1ccc(-c2cn(CCc3ccc(S(N)(=O)=O)cc3)nn2)cc1` are 5.47, < 4.00 and > 29.
In the case of `NS(=O)(=O)c1ccc(CCn2cc(-c3ccc(Cl)cc3)nn2)cc1`, the pIC50 in experiment [1] was 6.77; in experiment [2] it was < 4.00. For the same molecule, the Ratio IC50 in experiment [3] is > 588.
Taken in the same sequence, the figures for `COc1ccc(-c2cn(Cc3ccc(S(N)(=O)=O)cc3)nn2)cc1` were 4.89, < 4.00 and > 7.7.
Turning to `NS(=O)(=O)c1ccc(Cn2cc(-c3ccccc3)nn2)cc1`, the pIC50 was 5.19 in experiment [1] and 4.41 in experiment [2]. Moreover, the Ratio IC50 in experiment [3] is 6.
With `Cc1ccc(-c2cn(Cc3ccc(S(N)(=O)=O)cc3)nn2)cc1`, the figures for the negative-log IC50 (pIC50) in experiment [1] and in experiment [2] were 5.92 and < 4.00, respectively. Also, the Ratio IC50 in experiment [3] was > 83.
Taken in the same sequence, the figures for `COc1ccc(-c2cn(CCc3ccc(S(N)(=O)=O)cc3)nn2)cc1` were 4.57, < 4.00 and > 3.7.
Taken in the same sequence, the figures for `COc1ccc(-c2cn(-c3ccc(S(N)(=O)=O)cc3)nn2)cc1` were 4.96, < 4.00 and > 9.1.
On the same counts, the results for `NS(=O)(=O)c1ccc(CCn2cc(-c3ccc(F)cc3)nn2)cc1` are 6.00, < 4.00 and > 100.
